Compound activity (PubChem)
In the library only some 4% were active in any assay of this set; here they are far more common.
CHO parental Ca: ATP-evoked calcium signal inhibitors, parental CHO, primary screen, counter-screen for OX1R antagonist project, cell-based, fluorescence, Fluo-8 calcium dye; 0.63% of 330,000 active; inhibition, % at 5.6 µM; parental CHO-K1, ATP-induced calcium, Fluo-8 fluorescence;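 active = inhibition above that plate's mean sample inhibition plus 3 SD, cut at about 26% in these data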
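test system = CHO parental line | reagent = ATP stimulus | measured by = intracellular calcium via Fluo-8 no-wash fluorescent dye | control set = ATP and no-ATP DMSO wells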
TAAR1 ag: human TAAR1 agonists, primary screen, Fluo-8 calcium fluorescence, CHO RD-HGA16 cells. Trace amine-associated receptor 1 (Homo sapiens), Q96RJ0. activation, % at 3 µM. AID 624467, 2012. vehicle wells 0%, saturating PEA agonist 100%. 0.99% of 360,000 active;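 active = activation above the mean activation of all test compounds in the run plus 3 SD, cut at about 38% in these data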
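Assay system: CHO-derived RD-HGA16 cells with stable Gα16 and human TAAR1; timing: 17-24 h seeding, 75 min 37 °C dye, 30 min RT; read-out: % activation from peak over basal fluorescence ratio, DMSO-to-PEA scaled; measured by: kinetic Fluo-8 calcium fluorescence; benchmarks: low control DMSO, high control PEA (EC100); doses: 3 µM single concentration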
NTR1 agonist: agonists of human NTR1, primary screen, imaging, U2OS cells, beta-arrestin-GFP, high content; Neurotensin receptor type 1 (Homo sapiens), P30989; NTR1-U2OS beta-arrestin-GFP spot imaging, agonist mode; activation, % at 20 µM; 0.17% of 330,000 active;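 active = activation at or above 40% of the spot to cytoplasm intensity ratio, with at least 20 cells analyzed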
Target sequence (P30989 whole entry, looked up): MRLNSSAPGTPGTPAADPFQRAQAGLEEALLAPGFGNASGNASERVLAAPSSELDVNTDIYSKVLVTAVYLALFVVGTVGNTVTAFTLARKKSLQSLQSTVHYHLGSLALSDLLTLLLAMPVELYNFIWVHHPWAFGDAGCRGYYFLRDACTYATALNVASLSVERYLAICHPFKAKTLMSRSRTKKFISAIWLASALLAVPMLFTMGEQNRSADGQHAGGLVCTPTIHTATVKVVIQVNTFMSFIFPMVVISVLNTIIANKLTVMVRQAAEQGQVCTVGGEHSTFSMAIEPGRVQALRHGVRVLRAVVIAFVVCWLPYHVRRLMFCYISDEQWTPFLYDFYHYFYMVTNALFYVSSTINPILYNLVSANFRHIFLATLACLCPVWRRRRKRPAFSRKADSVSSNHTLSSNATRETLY
OX1R antag-1: OX1R (HCRTR1) antagonists, primary screen, fluorescence, CHO/OX1R cells, Fluo-8 calcium, orexin A; Orexin/Hypocretin receptor type 1 (Homo sapiens), O43613; Fluo-8 calcium fluorescence; inhibition, % at 5 µM; 0.43% of 330,000 active; AID 434989, 2010;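 active = inhibition above its plate's threshold, mean inhibition of all tested compounds on the plate plus 3 SD, cut at about 37% in these data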
OX1R antag-2: antagonists of human orexin 1 receptor (OX1R); 1.8% of 330,000 active; inhibition, % at 6.6 µM; OX1R-expressing cells, FRET antagonist read-out; in the data active = inhibition mostly above about 38%, no sharp cut-off; inactive = mostly below about 40%
TAAR1 antagonist: human TAAR1 antagonists, primary screen, Fluo-8 calcium fluorescence, CHO RD-HGA16 cells | inhibition, % at 3 µM | antagonist | AID 624466, 2012 | Trace amine-associated receptor 1 (Homo sapiens), Q96RJ0 | 1.5% of 360,000 active;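 active = inhibition above a per-plate cutoff, the mean inhibition of test compounds on that plate plus 3 SD, cut at about 49% in these data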
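Test system – hTAAR1-expressing CHO RD-HGA16 cells, Gα16-coupled · Reagent – β-PEA at EC80 concentration, post-compound challenge · Compound dosing – 3 µM, single point · Timing – 140 s kinetic read after compound, 140 s after agonist · Detection – Fluo-8 intracellular calcium dye fluorescence, real-time kinetic reads · Control set – DMSO and EC80 PEA controls · Repeats – n of 1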
A number is an active result; . = inactive; / = no result given.

SMILES	CHO parental Ca	TAAR1 ag	NTR1 agonist	OX1R antag-1	OX1R antag-2	TAAR1 antagonist
Cc1ccccc1OCc1nc2ccccc2c(=O)n1/N=C/c1cccc([N+](=O)[O-])c1	.	.	.	.	.	.
O=C(Nc1ccc(OC(=O)c2ccco2)cc1)c1ccco1	.	.	.	.	.	.
CC(C)Cc1ccc(C(C)CC2=CCC(CN(C)C)C2=O)cc1 (stereo not given)	/	.	/	/	/	51
CC1=C(C)/C(=N\OS(=O)(=O)c2ccc(C)cc2)C=CC1=O	67.5	.	/	57.5	81.6	51.7
CSc1ccc(S(=O)(=O)NCC(=O)OCC(=O)N(C)Cc2ccccc2)cc1[N+](=O)[O-]	.	.	.	.	51	.
NS(=O)(=O)c1ccc(NC(=O)COc2ccc(C(=O)c3ccc(F)cc3)cc2)cc1	34	.	.	.	.	.
O=C(Nc1ccccc1)c1ccccc1NS(=O)(=O)c1ccc(Cl)s1	28	.	.	.	65	.
Cc1cccc(OCc2nnc(SCC(=O)Nc3ncc(C)s3)o2)c1	.	.	.	.	.	.
O=C1c2[nH]nc(-c3ccccc3O)c2C(c2ccc(F)cc2)N1Cc1ccco1 (stereo not given)	.	.	.	.	.	.
O=C1NC(=Nc2ccccc2Cl)S/C1=C\c1cc([N+](=O)[O-])ccc1O	.	.	.	.	72	.
COc1cc(C(=O)NCc2cccnc2)ccc1OCC(=O)Nc1cccc(C(F)(F)F)c1	43	.	.	.	.	.
COc1ccccc1CCNC(=O)c1cc(-c2ccccn2)nc2ccccc12	/	.	.	/	/	52
Cc1ccc(NC(=O)/C(=C/c2cccc([N+](=O)[O-])c2)NC(=O)C2CCCCC2)cc1	.	.	.	.	.	.
Cc1nc2nc(-c3cccs3)[nH]c2cc1Br	.	.	.	.	43	.
COc1ccc(CNC(=O)[C@]2(C)CCC[C@@]3(C)C4CC[C@@]5(C)C[C@]4(CCC32)CC5=O)cc1 (stereo not given in full)	.	.	.	.	.	49
Cc1cc(NC(=O)c2cc([N+](=O)[O-])cc([N+](=O)[O-])c2)no1	.	.	.	.	57	.
COc1ccc(S(=O)(=O)N2CCN(C(=O)c3cc(-c4ccc(Br)cc4)n[nH]3)CC2)cc1OC	.	.	.	.	.	62
O=C(COC(=O)[C@H](Cc1ccccc1)N1C(=O)c2ccccc2C1=O)Nc1ccc2c(c1)OCO2	.	.	.	.	.	56
O=C(c1ccccc1Cl)N1CCN(C(=O)C2CCCO2)CC1 (stereo not given)	/	.	.	/	/	.
Cc1ccc(S(=O)(=O)/N=C2/NC(=O)/C(=C/c3cc([N+](=O)[O-])ccc3O)S2)cc1	48	.	.	43	.	.
O=C(COC(=O)Cc1n[nH]c(=O)c2ccccc12)NNC(=O)c1ccc(Cl)cc1	.	.	.	.	.	.
Cn1c(-c2cnn(-c3ccccc3)c2N)n[nH]c1=S	.	.	.	.	.	.
O=C(Nc1ccccc1O)C(c1ccccc1)c1ccccc1	67	.	.	.	.	.
COc1c2ccccc2nc2ccccc12	.	.	.	.	.	.
COc1ccc(C(=O)N2CCC[C@H]2C(=O)N2CCC[C@@H]2C(=O)NCc2ccccc2)cc1F	/	.	/	/	/	.
SMILES	CHO parental Ca	TAAR1 ag	NTR1 agonist	OX1R antag-1	OX1R antag-2	TAAR1 antagonist
COc1ccc(-c2noc(CCCC(=O)N3CCN(c4cc(C)ccc4C)CC3)n2)cc1	.	.	.	.	.	.
Nc1ncnc(Sc2ccccc2)c1[N+](=O)[O-]	.	.	.	.	46	.
Cc1ccc(N=Nc2c(N)nn3c(C)cc(C)nc23)cc1	.	.	.	.	.	.
COc1cc(C(=O)O/N=C2/C=C(C)C(=O)C=C2C)cc(OC)c1OC	.	.	.	.	.	.
O=C1N=c2ccccc2=C1c1sc(Nc2ccc(O)cc2)nc1O	/	.	/	/	/	.
O=C(NCc1ccccc1Cl)[C@H]1CCCN1C(=O)[C@H]1CCCN1C(=O)c1ccccc1	/	.	/	/	/	.
